{"source": "ChEMBL document CHEMBL1132370", "about": "“8,11-dihydroxy-6-[(aminoalkyl)amino]-7H-benzo[e]perimidin-7-ones with activity in multidrug-resistant cell lines: synthesis and antitumor evaluation” (J Med Chem, 1999)", "key": {"[1]": {"system": "HT-29", "test": "Percent inhibition at G1 phase of cell cycle at a dose of 10 ng/mL after 72 hours of induction in HT-29/Mx cell line", "assay_type": "functional", "conditions": "Homo sapiens, HT-29, 72 h", "in_short": "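HT29 or HT29/Mx cells were treated for 72 h, then fixed in 70% ice-cold ethanol. Cells were stained with PBS containing 30 μg/mL propidium iodide and 66 units/mL RNase A, and DNA content was measured by flow cytometry on at least 10^4 cells to give G1, S and G2/M fractions.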"}, "[2]": {"system": "HT-29", "test": "Percent inhibition at S phase of cell cycle at a dose of 100n g/mL after 72 hours of induction in HT-29/Mx cell line", "assay_type": "functional, Homo sapiens", "in_short": "(§1)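 HT29 and mitoxantrone-resistant HT29/Mx colon adenocarcinoma monolayers in McCoy's 5A with 10% FBS and 1% 1 M Hepes, 37 °C, 5% CO2. Drug exposure 72 h. Cells then fixed in 70% ice-cold ethanol, washed twice and resuspended in PBS with 30 μg/mL propidium iodide and 66 units/mL RNase A. At least 10^4 cells per sample read for DNA content by flow cytometry. G1/S/G2M fractions reported as percentages.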"}, "[3]": {"system": "HT-29", "test": "Percent inhibition at S phase of cell cycle at a dose of 10 ng/mL after 72 hours of induction in HT-29/Mx cell line", "assay_type": "functional", "conditions": "Homo sapiens, HT-29, 72 h", "in_short": "as §1"}, "[4]": {"system": "HT-29", "test": "Percent inhibition at S phase of cell cycle at a dose of 20 ng/mL after 72 hours of induction in HT-29/Mx cell line", "assay_type": "functional", "conditions": "Homo sapiens, HT-29, 72 h", "in_short": "as §1"}, "[5]": {"system": "HT-29", "test": "Effect of compound as percent survival at dose of 100n g/mL on HT-29/Mx cell line after 72 hours", "assay_type": "functional, Homo sapiens", "in_short": "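HT29 or mitoxantrone-resistant HT29/Mx monolayers grown in McCoy's 5A with 10% FBS and 1% 1 M Hepes at 37 °C, 5% CO2. Cells exposed to drug for 72 h. Survival measured by cell counting and given as percent of untreated control.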"}, "[6]": {"system": "Mus musculus", "test": "In vivo antileukemic activity towards P388 Murine Leukemia at a dose of 20.0 mg/kg, expressed as body weight change", "assay_type": "functional"}, "[7]": {"system": "Mus musculus", "test": "In vivo antileukemic activity towards P388 Murine Leukemia at a dose of 30.0 mg/kg, expressed as body weight change", "assay_type": "functional"}, "[8]": {"system": "Mus musculus", "test": "In vivo antileukemic activity towards P388 Murine Leukemia at a dose of 5.0 mg/kg", "assay_type": "functional"}, "[9]": {"system": "Mus musculus", "test": "Toxic deaths at dose of 6.7 mg/kg (i.v.) to nude mice bearing sc Human A2780/Dx tumor Xenografts tested in 5 animals", "assay_type": "functional", "conditions": "route intravenous", "in_short": "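Tumor fragments of A2780, A2780/Dx or HT29/Mx grafted sc in both flanks of Swiss athymic nude mice, 4–5 mice per group. Drug given iv once weekly on 3 days: days 4, 11, 18 (A2780, HT29/Mx) or days 7, 14, 21 (A2780/Dx). Dosing started at mean tumor volume 80–100 mm3. Toxic deaths recorded as deaths/total mice.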"}, "[10]": {"system": "Mus musculus", "test": "Tumor volume inhibition administered iv at a dose of 14 mg/kg to nude mice bearing sc Human HT-29/Mx Xenografts", "assay_type": "functional", "in_short": "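Swiss nude athymic mice carrying tumor fragments grafted sc in both flanks, 4–5 mice (8–10 tumors) per group. Tumor lines kept by sc passage. Dosing iv once weekly for 3 doses, starting at mean tumor volume ca. 80–100 mm3 (A2780, HT29/Mx: days 4, 11, 18; A2780/Dx: days 7, 14, 21). Diameters measured twice weekly; TV = d²×D/2. %TVI treated vs control assessed 3–10 days after last dose.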"}, "[11]": {"system": "K562", "test": "Compound was tested in vitro for cytotoxicity against sensitive cell line K562S (72 hr exposure to compound)", "conditions": "Homo sapiens, K562, 72 h"}}, "note": "Where “and” joins values, the source holds several entries; their conditions need not be identical. Equal entries are not always repeated.", "data": [{"smiles": "CN(C)CCNc1ccc2ncnc3c2c1C(=O)c1c(O)ccc(O)c1-3", "values": [{"measurement": "inhibition at 0.01 µg/mL", "setting": "[1]", "value": 63, "unit": "%"}, {"measurement": "Inhibition", "setting": "[2]", "value": 17, "unit": "%"}, {"measurement": "inhibition at 0.01 µg/mL", "setting": "[3]", "value": 7, "unit": "%"}, {"measurement": "inhibition at 0.02 µg/mL", "setting": "[4]", "value": 11, "unit": "%"}, {"measurement": "Survival", "setting": "[5]", "value": 12, "unit": "%"}, {"measurement": "Body weight change", "setting": "[6]", "value": "0.9 BWC and 0.94 BWC"}, {"measurement": "Body weight change", "setting": "[7]", "value": 0.88, "unit": "BWC"}, {"measurement": "T/C (ratio of treated to control)", "setting": "[8]", "value": "147% and 167%"}, {"measurement": "Toxic deaths", "setting": "[9]", "value": 0}, {"measurement": "TVI", "setting": "[10]", "value": 7, "unit": "%"}, {"measurement": "IC50", "setting": "[11]", "value": 5.56, "unit": "nM"}]}]}
